Assay results taken from ChEMBL document CHEMBL1955770, “Inhibition of S/G2 phase CDK4 reduces mitotic fidelity” (J Biol Chem, 2006).
Activity calls are given as the source filed them. The calls are words filed in the database; no cut-off is given here.

Legend:
[1] = tested on: MDA-MB-435; assay: Toxicity in human MDA-MB-435 cells at 8 uM by MTT assay; assay type: cell-based; conditions: mda-mb-435, 8 µM
[2] = tested on: HeLa; assay: Cell cycle arrest in human HeLa cells assessed as accumulation at S phase at 2 uM treated 6 hr and measured 8 hr post double thymidine-synchrony release using propidium iodide staining by FACS analysis (reference value: 8 %); assay type: functional
How it was run: (§1)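 Cells harvested at set times post-release, fixed in 70% ethanol, stained with 5 μg/ml propidium iodide plus 0.5 mg/ml RNase A, and analysed by flow cytometry. Cell-cycle phase fractions calculated by ModFit.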

[3] = tested on: HeLa; assay: Cell cycle arrest in human HeLa cells assessed as accumulation at G2/M phase at 2 uM treated 4 hr and measured 12 hr post double thymidine-synchrony release using propidium iodide staining by FACS analysis (reference value: 17 %); assay type: functional; how it was run: as §1
[4] = target: Mitogen-activated protein kinase 3 (Homo sapiens, UniProt P27361); assay: Inhibition of ERK1 using fluorescent substrate by IMAP assay
Mitogen-activated protein kinase 3, sequence (P27361 whole entry): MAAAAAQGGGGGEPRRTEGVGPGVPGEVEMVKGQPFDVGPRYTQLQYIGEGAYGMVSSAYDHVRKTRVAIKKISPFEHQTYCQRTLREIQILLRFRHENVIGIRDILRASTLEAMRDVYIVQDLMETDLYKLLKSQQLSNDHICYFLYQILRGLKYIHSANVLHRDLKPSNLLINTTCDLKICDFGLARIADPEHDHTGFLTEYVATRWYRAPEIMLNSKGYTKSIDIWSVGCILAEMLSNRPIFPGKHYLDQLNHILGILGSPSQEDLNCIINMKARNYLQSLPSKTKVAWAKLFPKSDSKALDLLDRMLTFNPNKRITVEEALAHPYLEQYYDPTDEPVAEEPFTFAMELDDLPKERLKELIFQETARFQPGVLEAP
How it was run: (§2)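 Run in-house using IMAP: phosphorylated fluorescent peptide substrate binds preferentially to immobilized metal beads, which quantifies kinase activity. ATP at 3× the Km of each enzyme.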

[5] = target: Cyclin-dependent kinase 4/cyclin D1 (Homo sapiens, UniProt P11802); assay: Inhibition of human GST-tagged CDK4-cyclin D1 using his-tagged Rb as substrate after 30 mins by scintillation counting method; assay type: protein-complex assay
Cyclin-dependent kinase 4/cyclin D1, sequence (P11802 whole entry): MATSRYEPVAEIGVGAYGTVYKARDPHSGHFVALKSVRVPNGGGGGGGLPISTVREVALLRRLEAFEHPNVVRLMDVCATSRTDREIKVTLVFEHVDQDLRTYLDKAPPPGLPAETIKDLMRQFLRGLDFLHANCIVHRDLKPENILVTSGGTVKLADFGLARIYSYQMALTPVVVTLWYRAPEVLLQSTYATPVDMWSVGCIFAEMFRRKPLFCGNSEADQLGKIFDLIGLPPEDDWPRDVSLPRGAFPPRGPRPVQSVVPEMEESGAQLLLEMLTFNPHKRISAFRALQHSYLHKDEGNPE
Cyclin-dependent kinase 4/cyclin D1, sequence (P24385 whole entry, further chain): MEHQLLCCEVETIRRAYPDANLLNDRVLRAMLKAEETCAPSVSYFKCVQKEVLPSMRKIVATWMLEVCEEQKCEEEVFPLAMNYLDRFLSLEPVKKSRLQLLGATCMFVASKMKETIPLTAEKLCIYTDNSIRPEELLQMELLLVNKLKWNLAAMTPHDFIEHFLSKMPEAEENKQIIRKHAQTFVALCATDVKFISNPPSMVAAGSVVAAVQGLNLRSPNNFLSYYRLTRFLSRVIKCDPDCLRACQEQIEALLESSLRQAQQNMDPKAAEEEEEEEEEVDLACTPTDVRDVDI

[6] = tested on: HeLa; assay: Decrease in survivin mRNA expression in human HeLa cells at 2 uM measured 8 to 14 hr post thymidine-synchrony release by RT-PCR analysis; assay type: functional, cell-based
How it was run: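 Survivin mRNA measured by real-time Taqman RT-PCR on TRIzol-extracted RNA from synchronized, treated HeLa samples, with β-actin as reference. Reaction used 600 nM each primer and 200 nM probe. Cycling: 50 °C for 2 min, 95 °C for 10 min, then 40 cycles of 95 °C for 15 s and 60 °C for 1 min. Values are the average of triplicate determinations.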

[7] = tested on: HeLa; assay: Cell cycle arrest in human HeLa cells assessed as time delay in progression through G2/M phase at 4 uM treated within 4 hr post double thymidine-synchrony release using propidium iodide staining by FACS analysis; assay type: functional; how it was run: as §1
[8] = tested on: HeLa; assay: Cell cycle arrest in human HeLa cells assessed as accumulation at S phase at 2 uM treated 4 hr and measured 8 hr post double thymidine-synchrony release using propidium iodide staining by FACS analysis (reference value: 8 %); assay type: functional; how it was run: as §1
[9] = target: Proto-oncogene tyrosine-protein kinase Src (Homo sapiens, UniProt P12931); assay: Inhibition of Src using fluorescent substrate by IMAP assay; how it was run: as §2
Proto-oncogene tyrosine-protein kinase Src, sequence (P12931 2-536 limits assumed): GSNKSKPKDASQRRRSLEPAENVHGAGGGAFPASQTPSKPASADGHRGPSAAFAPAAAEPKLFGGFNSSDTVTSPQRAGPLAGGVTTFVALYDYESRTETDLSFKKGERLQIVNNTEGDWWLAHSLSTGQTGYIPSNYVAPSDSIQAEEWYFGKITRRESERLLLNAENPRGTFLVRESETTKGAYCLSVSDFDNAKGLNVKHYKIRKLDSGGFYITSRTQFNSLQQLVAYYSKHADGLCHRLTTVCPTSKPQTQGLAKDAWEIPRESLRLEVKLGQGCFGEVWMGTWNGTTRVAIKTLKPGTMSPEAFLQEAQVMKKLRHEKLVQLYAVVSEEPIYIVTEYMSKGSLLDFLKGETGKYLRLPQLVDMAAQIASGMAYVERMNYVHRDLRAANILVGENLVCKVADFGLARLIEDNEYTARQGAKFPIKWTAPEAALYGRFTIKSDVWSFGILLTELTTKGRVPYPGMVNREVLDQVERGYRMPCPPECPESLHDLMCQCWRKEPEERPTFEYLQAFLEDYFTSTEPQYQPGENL

[10] = tested on: HeLa; assay: Cell cycle arrest in human HeLa cells assessed as accumulation at G2/M phase at 2 uM treated 2 hr and measured 10 hr post double thymidine-synchrony release using propidium iodide staining by FACS analysis (reference value: 31 %); assay type: functional; how it was run: as §1
[11] = tested on: RKO; assay: Toxicity in human RKO cells at 8 uM by MTT assay; assay type: cell-based
[12] = Inhibition of p38 MAPK using fluorescent substrate by IMAP assay; how it was run: as §2
[13] = tested on: A2058; assay: Cell cycle arrest in human A2058 cells assessed as accumulation at S phase at 2 uM treated 1 hr and measured 12 hr post double hydroxyurea-synchrony release using propidium iodide staining by FACS analysis (reference value: 47 %); assay type: functional
[14] = tested on: MDA-MB-435; assay: Antiproliferative activity against human MDA-MB-435 cells assessed as inhibition of S phase after 48 hrs by MTT assay; assay type: functional, cell-based; conditions: MDA-MB-435, 48 h
How it was run: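 Cells grown in DMEM with 3 mM HEPES and 10% Serum Supreme at 37 °C, 5% CO2. Proliferation read by MTT assay 48 h after drug addition; IC50 given as mean of two separate determinations, each in duplicate.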

[15] = Cell cycle arrest in human SK-MEL-13 cells assessed as effect on G2/M phase progression at 2 uM treated 6 hr post double hydroxyurea-synchrony release using propidium iodide staining by FACS analysis; assay type: functional, cell-based
[16] = Cell cycle arrest in human SK-MEL-13 cells assessed as time taken to reach peak mitosis at 2 uM treated 1 hr and post double hydroxyurea-synchrony release using propidium iodide staining by FACS analysis; assay type: functional, cell-based
How it was run: (§3)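 SK-Mel-13 cells synchronized with 2 mM hydroxyurea, then treated with 2 μM CDK4 inhibitor or left untreated 1 h after release. Harvested at indicated times post-release, ethanol-fixed, propidium iodide/RNase stained, and DNA content read by FACS. Proportions of G1, S and G2/M cells derived with ModFit.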

[17] = Cell cycle arrest in human SK-MEL-13 cells assessed as accumulation at S phase at 2 uM treated 1 hr and measured 10 hr post double hydroxyurea-synchrony release using propidium iodide staining by FACS analysis (reference value: 16 %); assay type: functional, cell-based; how it was run: as §3
[18] = tested on: HeLa; assay: Cell cycle arrest in human HeLa cells assessed as accumulation at S phase at 2 uM treated 2 hr and measured 10 hr post double thymidine-synchrony release using propidium iodide staining by FACS analysis (reference value: 1 %); assay type: functional; how it was run: as §1
[19] = tested on: A2058; assay: Cell cycle arrest in human A2058 cells assessed as effect on G2/M phase progression at 2 uM treated 6 hr post double hydroxyurea-synchrony release using propidium iodide staining by FACS analysis; assay type: functional, cell-based
[20] = tested on: HeLa; assay: Induction of abberent mitosis in synchronized human HeLa cells expressing GFP-H2B assessed as micronuclei formation at 2 uM treated 1 hr and measured 12 hr post thymidine-synchrony release by time-lapse microscopy; assay type: functional, cell-based
[21] = tested on: A2058; assay: Cell cycle arrest in human A2058 cells assessed as accumulation at S phase at 2 uM treated 1 hr and measured 8 hr post double hydroxyurea-synchrony release using propidium iodide staining by FACS analysis (reference value: 52 %); assay type: functional
[22] = target: Tyrosine-protein kinase Lck (Homo sapiens, UniProt P06239); assay: Inhibition of Lck using fluorescent substrate by IMAP assay; how it was run: as §2
Tyrosine-protein kinase Lck, sequence (P06239 whole entry): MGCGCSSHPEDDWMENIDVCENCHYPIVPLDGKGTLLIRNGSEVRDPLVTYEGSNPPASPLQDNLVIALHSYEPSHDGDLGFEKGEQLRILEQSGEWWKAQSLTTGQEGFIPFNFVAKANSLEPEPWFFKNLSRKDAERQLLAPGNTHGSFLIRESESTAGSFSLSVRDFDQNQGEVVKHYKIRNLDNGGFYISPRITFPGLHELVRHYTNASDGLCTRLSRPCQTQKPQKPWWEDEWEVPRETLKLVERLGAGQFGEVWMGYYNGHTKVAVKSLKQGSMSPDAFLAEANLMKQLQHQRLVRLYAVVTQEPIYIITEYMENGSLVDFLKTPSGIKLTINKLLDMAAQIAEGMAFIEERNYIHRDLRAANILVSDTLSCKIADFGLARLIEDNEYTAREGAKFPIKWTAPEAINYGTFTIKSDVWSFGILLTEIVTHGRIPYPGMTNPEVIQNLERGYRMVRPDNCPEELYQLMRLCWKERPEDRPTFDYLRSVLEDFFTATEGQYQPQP

[23] = tested on: MDA-MB-453; assay: Toxicity in human MDA-MB-453 cells at IC50 after 3 days by MTT assay; assay type: cell-based; conditions: mda-mb-453, 72 h
[24] = tested on: HeLa; assay: Cell cycle arrest at G2 phase in human HeLa cells assessed as increase in Wee1 level at 2 uM treated at early S phase measured after 8-14 hr post-synchrony release by immunoblot method; assay type: functional, cell-based
[25] = Cell cycle arrest in human SK-MEL-13 cells assessed as accumulation at G1 phase at 2 uM treated 1 hr and measured 8 hr post double hydroxyurea-synchrony release using propidium iodide staining by FACS analysis (reference value: 10 %); assay type: functional, cell-based; how it was run: as §3
[26] = tested on: HeLa; assay: Cell cycle arrest at G2 phase in human HeLa cells assessed as decrease in Cyclin A-CDK2 level at 2 uM treated at early S phase measured after 6-14 hr post thymidine-synchrony release by immunoblot method relative to untreated control; assay type: functional, cell-based
[27] = target: Insulin-like growth factor 1 receptor (Homo sapiens, UniProt P08069); assay: Inhibition of IGF1R using fluorescent substrate by IMAP assay; how it was run: as §2
Insulin-like growth factor 1 receptor, sequence (P08069 31-736 limits assumed): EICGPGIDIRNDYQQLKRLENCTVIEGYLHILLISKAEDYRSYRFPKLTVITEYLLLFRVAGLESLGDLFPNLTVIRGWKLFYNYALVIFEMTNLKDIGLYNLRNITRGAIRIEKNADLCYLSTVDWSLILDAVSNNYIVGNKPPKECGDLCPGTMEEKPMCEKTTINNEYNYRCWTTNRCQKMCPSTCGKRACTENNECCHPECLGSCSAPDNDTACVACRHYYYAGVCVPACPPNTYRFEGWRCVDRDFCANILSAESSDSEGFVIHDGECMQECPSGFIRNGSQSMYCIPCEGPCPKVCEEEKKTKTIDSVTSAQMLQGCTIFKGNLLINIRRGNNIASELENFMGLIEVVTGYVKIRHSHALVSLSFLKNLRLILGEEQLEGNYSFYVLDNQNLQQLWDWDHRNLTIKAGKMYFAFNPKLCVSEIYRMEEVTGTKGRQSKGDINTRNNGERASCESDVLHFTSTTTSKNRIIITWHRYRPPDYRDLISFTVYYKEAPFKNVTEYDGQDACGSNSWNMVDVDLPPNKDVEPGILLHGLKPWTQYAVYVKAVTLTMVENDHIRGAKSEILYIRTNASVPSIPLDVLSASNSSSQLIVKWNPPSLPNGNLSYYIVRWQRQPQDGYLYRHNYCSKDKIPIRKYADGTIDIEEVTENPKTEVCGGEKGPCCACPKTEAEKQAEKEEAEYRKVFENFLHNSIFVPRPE
Insulin-like growth factor 1 receptor, sequence (P08069 741-1367 limits assumed): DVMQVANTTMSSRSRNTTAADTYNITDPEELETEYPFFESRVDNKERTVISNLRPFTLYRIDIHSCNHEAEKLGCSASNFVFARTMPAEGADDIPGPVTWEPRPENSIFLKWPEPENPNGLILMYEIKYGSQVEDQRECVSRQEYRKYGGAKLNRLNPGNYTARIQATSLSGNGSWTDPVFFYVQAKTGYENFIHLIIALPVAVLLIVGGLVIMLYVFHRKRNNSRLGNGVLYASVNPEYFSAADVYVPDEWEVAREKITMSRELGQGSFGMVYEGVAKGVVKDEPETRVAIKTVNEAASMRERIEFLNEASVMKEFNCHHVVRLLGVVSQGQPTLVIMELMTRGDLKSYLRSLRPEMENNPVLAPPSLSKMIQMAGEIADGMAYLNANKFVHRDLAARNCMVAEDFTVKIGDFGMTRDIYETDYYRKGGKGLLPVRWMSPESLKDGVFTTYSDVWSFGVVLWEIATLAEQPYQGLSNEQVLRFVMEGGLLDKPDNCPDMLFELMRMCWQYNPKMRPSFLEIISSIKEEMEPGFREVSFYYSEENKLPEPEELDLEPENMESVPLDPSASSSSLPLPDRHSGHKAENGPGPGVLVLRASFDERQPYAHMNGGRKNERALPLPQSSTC

[28] = tested on: A2058; assay: Cell cycle arrest in human A2058 cells assessed as accumulation at S phase at 2 uM treated 1 hr and measured 10 hr post double hydroxyurea-synchrony release using propidium iodide staining by FACS analysis (reference value: 35 %); assay type: functional
[29] = tested on: HeLa; assay: Cell cycle arrest in human HeLa cells assessed as time delay in progression through G2/M phase at 2 uM treated at 4 hr post double thymidine-synchrony release using propidium iodide staining by FACS analysis; assay type: functional; how it was run: as §1

For `COc1cccc(C(=O)c2sc(Nc3ccc(N4CCN(C(C)C)CC4)cc3)nc2N)c1`, the Activity [1] was “Toxic”, the Activity [2] was 5% and the Activity [3] was 62%. The IC50 [4] was greater than 100 µM, the IC50 [5] was 0.02 µM and the Activity [6] was “Active”. The Time [7] was greater than 4 h, the Activity [8] was 4% and the IC50 [9] was 3.48 µM. For the same compound, the Activity [10] was 90%, the Activity [11] was “Toxic” and the IC50 [12] was greater than 100 µM. For the same compound, the Activity [13] was 40%, the IC50 [14] was 1.2 µM and the Activity [15] was “inactive”. It also gave a TIME [16] of 10 h, an Activity [17] of 14% and an Activity [18] of 6%. The Activity [19] was “inactive”, the Activity [20] was “Active” and the Activity [21] was 23%. The IC50 [22] was greater than 100 µM, the Activity [23] was “Toxic” and the Activity [24] was “Active”. The Activity [25] was 12%, the Activity [26] was “Active” and the IC50 [27] was 20 µM. It also gave an Activity [28] of 36% and a Time [29] of 2 h.

In the case of `CN1CCN(c2ccc(Nc3nc(N)c(C(=O)c4ccc5c(c4)OCCO5)s3)cc2)CC1`, the Activity [1] is reported as “Toxic”, the Activity [2] is reported as 5% and the Activity [3] is reported as 62%. For the same compound, the IC50 [4] was greater than 100 µM, the IC50 [5] was 0.02 µM and the Activity [6] was “Active”. For the same compound, the Time [7] was greater than 4 h, the Activity [8] was 4% and the IC50 [9] was 3.21 µM. For the same compound, the Activity [10] was 90%, the Activity [11] was “Toxic” and the IC50 [12] was 29 µM. For the same compound, the Activity [13] was 40%, the IC50 [14] was 3.06 µM and the Activity [15] was “inactive”. For the same compound, the TIME [16] was 10 h, the Activity [17] was 14% and the Activity [18] was 6%. For the same compound, the Activity [19] was “inactive”, the Activity [20] was “Active” and the Activity [21] was 23%. The IC50 [22] was greater than 100 µM, the Activity [23] was “Toxic” and the Activity [24] was “Active”. The Activity [25] was 12%, the Activity [26] was “Active” and the IC50 [27] was 22 µM. It also gave an Activity [28] of 36% and a Time [29] of 2 h.
